Source: ChEMBL document CHEMBL1149851, “Pestalotheols A-D, bioactive metabolites from the plant endophytic fungus Pestalotiopsis theae” (J Nat Prod, 2008)
Counter-ions that a name gives are not always drawn. The source made the active and inactive calls. No cut-off for these calls is given here.

Key:
[1] = system: Human immunodeficiency virus 1; assay: Inhibition of HIV1 LAI replication in C8166 cells after 4 days by ELISA; assay type: functional, organism-based; settings: Human immunodeficiency virus 1, LAI, C8166, 96 h
How it was run: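 C8166 cells were infected with HIV-1 LAI (MOI 0.058) for 1.5 h at 37 °C, PBS-washed, and seeded at 3 × 10⁴/well with or without compounds; indinavir sulfate was the positive control. After 4 days, supernatant was inactivated with 0.5% Triton X-100 and diluted threefold. p24 was measured by capture ELISA (anti-p24 mAb coat, HRP-anti-p24, OPD, A490), and EC₅₀ was derived from p24 level.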

Streptococcus mutans = assay: Antibacterial activity against Streptococcus mutans ATCC 25175 assessed as zone of inhibition at 100 ug/disk after 24 hrs; assay type: functional, organism-based
How it was run: (§1)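 Bacteria grown on Mueller-Hinton agar. Paper disks (6 mm) loaded with 100 µg test compound per disk were placed on the seeded agar surface. Plates were incubated at 37 °C for 24 h, then scored for the presence of a zone of inhibition.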

[2] = Cytotoxicity against human C8166 cells after 4 days by MTT method; assay type: cell-based
How it was run: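 C8166 cells were seeded at 3 × 10⁴/well with or without a range of test-compound concentrations, in triplicate. They were incubated 4 days at 37 °C in humid 5% CO₂, and viability was read by MTT. CC₅₀ is the concentration reducing viable cells by 50%.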

Micrococcus luteus = assay: Antibacterial activity against Sarcina lutea CMCC B28001 assessed as zone of inhibition at 100 ug/disk after 24 hrs; assay type: functional, organism-based; how it was run: as §1
Enterococcus faecalis = assay: Antibacterial activity against Enterococcus faecalis ATCC 19433 assessed as zone of inhibition at 100 ug/disk after 24 hrs; assay type: functional, organism-based; how it was run: as §1
Candida albicans = assay: Antifungal activity against Candida albicans ATCC 10231 assessed as zone of inhibition at 100 ug/disk after 48 hrs
Aspergillus fumigatus = assay: Antifungal activity against Aspergillus fumigatus ATCC 10894 assessed as zone of inhibition at 100 ug/disk after 48 hrs
Staphylococcus aureus = assay: Antibacterial activity against Staphylococcus aureus ATCC 6538 assessed as zone of inhibition at 100 ug/disk after 24 hrs; assay type: functional, organism-based; how it was run: as §1
[3] = Selectivity index, ratio of CC50 for human C8166 cells to EC50 for HIV1 LAI; assay type: toxicity, cell-based; settings: read-out: Ratio CC50/EC50
How it was run: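 Index calculated as CC₅₀/EC₅₀. CC₅₀ came from a 4-day MTT viability assay in C8166 cells run in parallel with a 4-day HIV-1 LAI (MOI 0.058) replication assay in C8166 cells, whose EC₅₀ was read from p24 antigen capture ELISA.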

Geotrichum candidum = assay: Antifungal activity against Geotrichum candidum AS2.498 assessed as zone of inhibition at 100 ug/disk after 48 hrs

| EC50 [1] | Structure (SMILES) | Activity (Streptococcus mutans) | CC50 at 96 h [2] | Activity (Micrococcus luteus) | Activity (Enterococcus faecalis) | Activity (Candida albicans) | Activity (Aspergillus fumigatus) | Activity (Staphylococcus aureus) | selectivity ratio [3] | Activity (Geotrichum candidum) |
| --- | --- | --- | --- | --- | --- | --- | --- | --- | --- | --- |
| 0.00818 µM | CC(C)(C)NC(=O)[C@@H]1CN(Cc2cccnc2)CCN1C[C@@H](O)C[C@@H](Cc1ccccc1)C(=O)N[C@H]1c2ccccc2C[C@H]1O [INDINAVIR SULFATE] |  |  |  |  |  |  |  |  |  |
| 16.1 µM | CC(C)=C/C=C1/C[C@@H]2O[C@@H](C(C)(C)O)C[C@@]23O[C@H]3[C@@H]1O [PESTALOTHEOL C] | inactive | 163 µM | inactive | inactive | inactive | inactive | inactive | 10.1 | inactive |
|  | CC1(C)CC(=O)C2=C(O1)[C@H](O)[C@]1(O)C[C@H](C(C)(C)O)O[C@H]1C2 | inactive |  | inactive | inactive | inactive | inactive | inactive |  | inactive |
|  | CC1(C)CC(=O)C2=C(C[C@]3(O)C[C@H](C(C)(C)O)O[C@H]3C2)O1 | inactive |  | inactive | inactive | inactive | inactive | inactive |  | inactive |
|  | CC1(C)CC(=O)c2cc3c(cc2O1)C[C@H](C(C)(C)O)O3 | inactive |  | inactive | inactive | inactive | inactive | inactive |  | inactive |
